Numbering of substitutions follows the chain as printed.
Tests used:
Conditions in all cases: stereoisomer not certain
[1] = target: T1, OR4S2 (Homo sapiens) (UniProt Q8NH73)
T1 sequence (whole entry): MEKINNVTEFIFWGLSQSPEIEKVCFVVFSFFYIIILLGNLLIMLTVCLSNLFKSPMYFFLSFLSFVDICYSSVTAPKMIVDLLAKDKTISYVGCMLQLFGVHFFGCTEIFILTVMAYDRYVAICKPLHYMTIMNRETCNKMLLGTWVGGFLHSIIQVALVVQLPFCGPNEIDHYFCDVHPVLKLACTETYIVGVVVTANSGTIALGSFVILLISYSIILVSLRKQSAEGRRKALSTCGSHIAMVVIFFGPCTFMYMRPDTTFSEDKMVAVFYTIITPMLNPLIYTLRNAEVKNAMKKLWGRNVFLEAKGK
Outline: (§1)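 Assay methods differ from source to source, frequently being transient luciferase assays in mammalian cell lines. For each receptor–molecule pair, the label responsive (active) applies when the original authors judged the measured signal statistically different from baseline, and non-responsive (inactive) applies otherwise.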

[2] = target: T2, OR4X1 (Homo sapiens) (UniProt Q8NH49)
T2 sequence (whole entry): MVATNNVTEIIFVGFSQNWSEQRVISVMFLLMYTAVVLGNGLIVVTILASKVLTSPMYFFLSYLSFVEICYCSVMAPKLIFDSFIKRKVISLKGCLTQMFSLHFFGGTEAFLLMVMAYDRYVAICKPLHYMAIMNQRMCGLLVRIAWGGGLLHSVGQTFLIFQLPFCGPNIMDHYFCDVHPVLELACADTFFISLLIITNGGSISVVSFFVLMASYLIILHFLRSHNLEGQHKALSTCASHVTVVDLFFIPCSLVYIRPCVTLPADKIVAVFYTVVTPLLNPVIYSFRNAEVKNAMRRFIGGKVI
Outline: as §1

[3] = target: T3, OR4X2 (Homo sapiens) (UniProt Q8NGF9)
T3 sequence (whole entry): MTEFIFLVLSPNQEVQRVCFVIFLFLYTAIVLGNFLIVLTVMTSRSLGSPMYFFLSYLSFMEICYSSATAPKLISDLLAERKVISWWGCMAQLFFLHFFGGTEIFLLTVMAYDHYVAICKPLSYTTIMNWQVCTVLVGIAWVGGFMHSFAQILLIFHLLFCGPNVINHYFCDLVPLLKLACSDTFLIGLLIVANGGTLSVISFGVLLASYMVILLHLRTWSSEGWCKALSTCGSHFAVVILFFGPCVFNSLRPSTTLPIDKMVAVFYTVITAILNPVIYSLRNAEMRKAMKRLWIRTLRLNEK
Outline: as §1

[4] = target: T4, OR51A2 (Homo sapiens) (UniProt Q8NGJ7)
T4 sequence (whole entry): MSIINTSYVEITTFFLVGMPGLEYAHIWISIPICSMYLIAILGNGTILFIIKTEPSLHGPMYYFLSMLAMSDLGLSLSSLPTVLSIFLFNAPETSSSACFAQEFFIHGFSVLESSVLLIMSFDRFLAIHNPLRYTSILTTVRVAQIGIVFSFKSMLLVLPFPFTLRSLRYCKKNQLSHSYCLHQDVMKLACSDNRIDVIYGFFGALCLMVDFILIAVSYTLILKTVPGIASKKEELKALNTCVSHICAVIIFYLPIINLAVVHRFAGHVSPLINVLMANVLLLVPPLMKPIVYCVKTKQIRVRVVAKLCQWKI
Outline: as §1

[5] = target: T5, OR51A4 (Homo sapiens) (UniProt Q8NGJ6)
T5 sequence (whole entry): T4 sequence (whole entry) with G59E, T94I, S97N, S167N, P227L, E235Q, G267R, M288T, K289N, W311R
Outline: as §1

[6] = target: T6, OR51A7 (Homo sapiens) (UniProt Q8NH64)
T6 sequence (whole entry): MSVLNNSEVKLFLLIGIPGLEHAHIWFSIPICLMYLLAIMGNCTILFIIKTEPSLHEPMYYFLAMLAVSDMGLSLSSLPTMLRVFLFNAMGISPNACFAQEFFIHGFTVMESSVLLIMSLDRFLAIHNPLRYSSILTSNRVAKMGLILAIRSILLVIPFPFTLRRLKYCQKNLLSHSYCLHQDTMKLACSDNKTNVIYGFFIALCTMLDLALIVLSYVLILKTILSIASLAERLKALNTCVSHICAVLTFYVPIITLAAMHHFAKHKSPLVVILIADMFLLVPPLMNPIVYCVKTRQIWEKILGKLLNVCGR
Outline: as §1

[7] = target: T7, OR51B2 (Homo sapiens) (UniProt Q9Y5P1)
T7 sequence (whole entry): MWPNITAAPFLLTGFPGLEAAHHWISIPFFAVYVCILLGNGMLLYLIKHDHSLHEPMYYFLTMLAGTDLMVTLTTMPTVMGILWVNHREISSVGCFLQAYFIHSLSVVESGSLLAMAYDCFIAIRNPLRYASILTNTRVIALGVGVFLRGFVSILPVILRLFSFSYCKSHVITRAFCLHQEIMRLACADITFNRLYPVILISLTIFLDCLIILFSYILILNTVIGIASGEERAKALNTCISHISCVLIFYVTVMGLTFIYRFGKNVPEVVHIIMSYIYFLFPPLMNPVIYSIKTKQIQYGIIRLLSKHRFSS
Outline: as §1

[8] = target: T8, OR51B4 (Homo sapiens) (UniProt Q9Y5P0)
T8 sequence (whole entry): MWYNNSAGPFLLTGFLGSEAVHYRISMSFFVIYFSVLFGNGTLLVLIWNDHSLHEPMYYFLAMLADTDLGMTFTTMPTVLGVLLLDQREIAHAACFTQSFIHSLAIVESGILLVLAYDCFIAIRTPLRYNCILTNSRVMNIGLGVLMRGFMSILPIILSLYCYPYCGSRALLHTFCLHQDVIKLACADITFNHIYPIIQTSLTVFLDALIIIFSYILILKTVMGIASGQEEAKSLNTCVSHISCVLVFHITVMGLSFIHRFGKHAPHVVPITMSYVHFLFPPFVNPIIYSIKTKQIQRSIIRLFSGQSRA
Outline: as §1

[9] = target: T9, OR51B5 (Homo sapiens) (UniProt Q9H339)
T9 sequence (whole entry): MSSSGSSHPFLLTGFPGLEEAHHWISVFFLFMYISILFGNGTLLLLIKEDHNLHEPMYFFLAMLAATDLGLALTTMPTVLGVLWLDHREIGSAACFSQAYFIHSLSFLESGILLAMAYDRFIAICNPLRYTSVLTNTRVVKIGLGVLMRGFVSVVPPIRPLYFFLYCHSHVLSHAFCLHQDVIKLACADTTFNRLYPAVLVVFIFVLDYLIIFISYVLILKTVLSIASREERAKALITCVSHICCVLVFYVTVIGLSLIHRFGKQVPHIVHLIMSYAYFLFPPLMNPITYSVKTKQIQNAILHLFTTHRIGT
Outline: as §1

[10] = target: T10, OR51B6 (Homo sapiens) (UniProt Q9H340)
T10 sequence (whole entry): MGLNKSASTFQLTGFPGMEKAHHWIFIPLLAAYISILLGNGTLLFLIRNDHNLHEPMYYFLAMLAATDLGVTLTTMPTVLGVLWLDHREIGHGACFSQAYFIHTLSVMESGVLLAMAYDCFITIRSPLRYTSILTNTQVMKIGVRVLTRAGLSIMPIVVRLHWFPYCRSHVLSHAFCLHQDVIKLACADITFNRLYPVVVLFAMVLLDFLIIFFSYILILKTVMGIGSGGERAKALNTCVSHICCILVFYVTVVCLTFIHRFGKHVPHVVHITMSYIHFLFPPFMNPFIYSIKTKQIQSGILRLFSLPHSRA
Outline: as §1

[11] = target: T11, OR51D1 (Homo sapiens) (UniProt Q8NGF3)
T11 sequence (whole entry): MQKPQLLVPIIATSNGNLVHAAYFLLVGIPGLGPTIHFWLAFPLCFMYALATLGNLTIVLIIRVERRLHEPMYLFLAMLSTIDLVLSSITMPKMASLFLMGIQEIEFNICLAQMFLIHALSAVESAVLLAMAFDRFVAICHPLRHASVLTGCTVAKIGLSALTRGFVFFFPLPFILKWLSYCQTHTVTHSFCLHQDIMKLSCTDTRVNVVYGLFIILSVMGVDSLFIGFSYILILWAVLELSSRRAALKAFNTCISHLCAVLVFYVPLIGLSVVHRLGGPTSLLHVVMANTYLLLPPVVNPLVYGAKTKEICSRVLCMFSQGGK
Outline: as §1

[12] = target: T12, OR51E1 (Homo sapiens) (UniProt Q8TCB6)
T12 sequence (whole entry): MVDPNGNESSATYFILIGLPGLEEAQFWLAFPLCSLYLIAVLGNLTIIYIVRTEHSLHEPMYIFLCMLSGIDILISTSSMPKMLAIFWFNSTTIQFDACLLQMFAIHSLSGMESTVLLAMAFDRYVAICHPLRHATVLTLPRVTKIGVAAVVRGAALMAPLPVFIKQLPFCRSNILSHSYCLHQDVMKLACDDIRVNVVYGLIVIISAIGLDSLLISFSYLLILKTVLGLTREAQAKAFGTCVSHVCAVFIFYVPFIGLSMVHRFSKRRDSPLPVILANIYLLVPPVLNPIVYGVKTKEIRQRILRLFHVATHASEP
Outline: as §1

[13] = target: T13, OR51E2 (Homo sapiens) (UniProt Q9H255)
T13 sequence (whole entry): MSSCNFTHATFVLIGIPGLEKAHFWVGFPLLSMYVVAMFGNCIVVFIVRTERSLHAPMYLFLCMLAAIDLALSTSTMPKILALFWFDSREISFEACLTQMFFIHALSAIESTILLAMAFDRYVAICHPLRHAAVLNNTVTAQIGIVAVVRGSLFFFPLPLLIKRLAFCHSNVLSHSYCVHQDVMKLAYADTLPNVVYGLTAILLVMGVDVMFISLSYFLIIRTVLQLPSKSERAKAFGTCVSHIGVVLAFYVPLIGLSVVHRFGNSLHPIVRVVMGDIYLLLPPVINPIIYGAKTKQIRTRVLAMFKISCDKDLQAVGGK
Outline: as §1

[14] = target: T14, OR51F1 (Homo sapiens) (UniProt A6NGY5)
T14 sequence (whole entry): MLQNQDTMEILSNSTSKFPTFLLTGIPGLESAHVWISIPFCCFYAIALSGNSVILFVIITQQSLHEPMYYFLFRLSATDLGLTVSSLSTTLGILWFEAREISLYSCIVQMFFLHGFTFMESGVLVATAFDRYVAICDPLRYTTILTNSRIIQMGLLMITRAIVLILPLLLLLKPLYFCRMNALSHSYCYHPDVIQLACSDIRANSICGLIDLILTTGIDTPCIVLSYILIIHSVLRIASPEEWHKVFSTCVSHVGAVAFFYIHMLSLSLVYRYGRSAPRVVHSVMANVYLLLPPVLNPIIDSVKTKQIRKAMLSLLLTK
Outline: as §1

[15] = target: T15, OR51F2 (Homo sapiens) (UniProt Q8NH61)
T15 sequence (whole entry): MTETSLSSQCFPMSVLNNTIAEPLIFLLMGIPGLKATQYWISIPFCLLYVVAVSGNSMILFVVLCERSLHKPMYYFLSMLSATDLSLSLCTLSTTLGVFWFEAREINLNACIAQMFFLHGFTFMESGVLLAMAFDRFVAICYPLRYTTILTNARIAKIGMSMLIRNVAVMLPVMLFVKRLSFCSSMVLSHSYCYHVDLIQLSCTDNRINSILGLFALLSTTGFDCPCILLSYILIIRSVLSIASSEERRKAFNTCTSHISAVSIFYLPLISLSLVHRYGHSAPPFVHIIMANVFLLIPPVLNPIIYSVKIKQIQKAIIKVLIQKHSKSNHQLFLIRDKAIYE
Outline: as §1

[16] = target: T16, OR51G1 (Homo sapiens) (UniProt Q8NGK1)
T16 sequence (whole entry): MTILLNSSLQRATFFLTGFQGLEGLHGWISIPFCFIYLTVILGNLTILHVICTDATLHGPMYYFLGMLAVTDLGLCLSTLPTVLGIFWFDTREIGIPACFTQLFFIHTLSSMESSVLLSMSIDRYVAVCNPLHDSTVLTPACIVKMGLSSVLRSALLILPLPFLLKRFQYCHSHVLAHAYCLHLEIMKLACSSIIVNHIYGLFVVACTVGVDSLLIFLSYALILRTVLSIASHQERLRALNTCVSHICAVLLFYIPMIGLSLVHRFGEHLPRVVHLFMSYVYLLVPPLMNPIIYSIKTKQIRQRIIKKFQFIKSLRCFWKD
Outline: as §1

[17] = target: T17, OR51G2 (Homo sapiens) (UniProt Q8NGK0)
T17 sequence (whole entry): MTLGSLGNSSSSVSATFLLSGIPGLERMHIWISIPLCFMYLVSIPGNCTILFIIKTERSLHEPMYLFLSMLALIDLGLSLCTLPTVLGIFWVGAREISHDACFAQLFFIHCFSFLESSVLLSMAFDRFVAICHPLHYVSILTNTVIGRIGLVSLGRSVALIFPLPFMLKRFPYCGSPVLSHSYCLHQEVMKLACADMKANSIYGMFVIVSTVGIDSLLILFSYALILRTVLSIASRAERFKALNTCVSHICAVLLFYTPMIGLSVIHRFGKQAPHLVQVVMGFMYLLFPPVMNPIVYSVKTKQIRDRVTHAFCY
Outline: as §1

[18] = target: T18, OR51I1 (Homo sapiens) (UniProt Q9H343)
T18 sequence (whole entry): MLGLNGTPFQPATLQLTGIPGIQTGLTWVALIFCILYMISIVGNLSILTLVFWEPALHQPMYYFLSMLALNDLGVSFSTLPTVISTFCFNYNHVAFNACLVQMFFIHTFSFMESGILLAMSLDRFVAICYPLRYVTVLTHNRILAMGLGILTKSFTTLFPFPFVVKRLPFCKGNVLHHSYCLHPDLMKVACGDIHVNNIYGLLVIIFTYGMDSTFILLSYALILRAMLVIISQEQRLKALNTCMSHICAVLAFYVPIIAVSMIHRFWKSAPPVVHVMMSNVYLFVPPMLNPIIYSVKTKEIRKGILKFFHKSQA
Outline: as §1

[19] = target: T19, OR51E1 (Homo sapiens) (UniProt Q8TCB6); remark: listed apart in the source
T19 sequence (whole entry): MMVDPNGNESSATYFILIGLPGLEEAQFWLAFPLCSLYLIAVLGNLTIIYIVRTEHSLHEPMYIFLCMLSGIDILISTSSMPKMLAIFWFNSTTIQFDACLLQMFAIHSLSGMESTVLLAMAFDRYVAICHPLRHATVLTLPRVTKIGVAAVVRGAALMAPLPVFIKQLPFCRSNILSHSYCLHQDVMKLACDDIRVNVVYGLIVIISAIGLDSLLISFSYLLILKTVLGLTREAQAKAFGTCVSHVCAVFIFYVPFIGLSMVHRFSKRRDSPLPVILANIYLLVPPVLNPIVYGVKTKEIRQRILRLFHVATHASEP
Outline: as §1

Measured: odorant receptor agonist call

CCC(S)C(C)CO (stereo unspecified)
inactive: [1] | [2] | [3] | [4] | [5] | [6] | [7] | [8] | [9] | [10] | [11] | [12] | [13] | [14] | [15] | [16] | [17] | [18]

CC1=CCC2CC1C2(C)C (stereo unspecified)
inactive: [9]

CCC1OC(=O)C(O)=C1C (stereo unspecified)
inactive: [1] | [2] | [3] | [4] | [5] | [6] | [7] | [8] | [9] | [10] | [11] | [19] | [13] | [15] | [16] | [17] | [18]

— the M2OR odorant receptor database
